From ChEMBL document CHEMBL5042555, “Development of Myostatin Inhibitory d-Peptides to Enhance the Potency, Increasing Skeletal Muscle Mass in Mice” (ACS Med Chem Lett, 2022)
Activity calls are given as the source filed them. The calls are words filed in the database; no cut-off is given here. Non-standard residues stand in square brackets, D forms with d. Residues, ends and D or L forms follow the SMILES beside them. Chg = N[C@H](C(=O)O)C1CCCCC1

Experiments:
[1] = target: T1, Growth/differentiation factor 8 (Homo sapiens, UniProt O14793); assay: Inhibition of myostatin (unknown origin) expressed in HEK293 cells transfected with Smad2/3 responsive reporter plasmid incubated for 4 hrs by dual luciferase reporter gene based assay; assay type: cell-based
T1 sequence (O14793 whole entry): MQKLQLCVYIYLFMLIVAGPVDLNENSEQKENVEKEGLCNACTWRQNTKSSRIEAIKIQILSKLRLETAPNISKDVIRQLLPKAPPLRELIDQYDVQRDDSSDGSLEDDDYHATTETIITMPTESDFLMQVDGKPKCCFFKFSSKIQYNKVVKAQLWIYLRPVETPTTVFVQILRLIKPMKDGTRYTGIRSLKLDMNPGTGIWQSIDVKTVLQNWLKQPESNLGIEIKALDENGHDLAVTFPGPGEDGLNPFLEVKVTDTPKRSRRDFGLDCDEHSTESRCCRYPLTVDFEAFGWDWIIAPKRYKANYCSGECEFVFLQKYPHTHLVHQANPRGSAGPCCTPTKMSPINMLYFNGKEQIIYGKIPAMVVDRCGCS

[2] = Inhibition of GDF-11 (unknown origin) expressed in HEK293 cells transfected with Smad2/3 responsive reporter plasmid incubated for 4 hrs by dual luciferase reporter gene based assay; conditions: Homo sapiens, HEK293, 4 h
[3] = Inhibition of activin A (unknown origin) expressed in HEK293 cells transfected with Smad2/3 responsive reporter plasmid incubated for 4 hrs by dual luciferase reporter gene assay; conditions: Homo sapiens, HEK293, 4 h
[4] = target: Transforming growth factor beta-1 proprotein (Homo sapiens, UniProt P01137); assay: Inhibition of TGF beta 1 (unknown origin) expressed in HEK293 cells transfected with Smad2/3 responsive reporter plasmid incubated for 4 hrs by dual luciferase reporter gene assay; assay type: cell-based
Sequence of Transforming growth factor beta-1 proprotein (P01137 279-390 limits assumed): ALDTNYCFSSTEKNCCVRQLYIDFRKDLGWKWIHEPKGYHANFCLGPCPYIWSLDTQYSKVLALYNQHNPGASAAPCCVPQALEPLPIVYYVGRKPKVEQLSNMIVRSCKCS
How it was run: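 HEK293 cells co-transfected with Smad-responsive firefly luciferase reporter (pGL4.48[luc2P/SBE/Hygro]) and Renilla control (pGL4.74[hRluc/TK]). Cells starved 8 h in serum-free DMEM, then exposed 4 h to TGF-β1 at 2.5 ng/mL (0.1 nM) with or without peptide (0.025–18 or 0.074–54 μM). SB431542 at 5 μM as positive control. Triplicate means ± SD. IC50 from sigmoidal curve fitting.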

Mus musculus = assay: In vivo inhibition of myostatin in C57BL/6J mouse assessed as increase in weight of tibialis anterior muscles normalized with body weight at 0.75 mM, IM administered for 28 days; assay type: functional; conditions: time 28.0 day
How it was run: (§1)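 Wild-type male C57BL/6J mice, 8 weeks old. Single intramuscular injection at day 0: peptide (30 nmol; 0.75 mM in saline, 40 μL) into left tibialis anterior, saline (40 μL) into right TA. TA muscles collected and weighed at day 28, weight normalized to body weight. Increase expressed relative to saline-injected TA (=100%). Mean ± SD, N = 4–5 mice.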

[5] = In vivo inhibition of myostatin in C57BL/6J mouse assessed as increase in weight of tibialis anterior muscles at 0.75 mM, IM administered for 28 days relative to control; assay type: functional; parameters: scale not given: the % may be the effect or the level left; conditions: time 28 day; how it was run: as §1

Row | IC50 [1] [µM] | IC50 [2] [µM] | IC50 [3] [µM] | IC50 [4] [µM] | Structure (SMILES) | Activity (Mus musculus) | Activity [5] [%]
1 | 0.19 | 0.63 | 0.89 | 1.6 | CC[C@@H](C)[C@@H](NC(=O)[C@@H](CCCNC(=N)N)NC(=O)[C@@H](Cc1c[nH]c2ccccc12)NC(=O)[C@H](NC(=O)[C@@H](CCCCN)NC(=O)[C@H](NC(=O)[C@@H](CCCNC(=N)N)NC(=O)[C@H](NC(=O)[C@@H](Cc1c[nH]c2ccccc12)NC(=O)[C@@H](CCCNC(=N)N)NC(=O)[C@@H](CCCCN)NC(=O)[C@H](NC(=O)[C@@H](CCCNC(=N)N)NC(=O)[C@H](N)CC(C)C)C1CCCCC1)[C@H](C)CC)C1CCCCC1)[C@H](C)CC)C(=O)N[C@H](Cc1ccc(O)cc1)C(=O)N[C@H](Cc1c[nH]c2ccccc12)C(N)=O | Active | 133
2 | 0.26 | 1.4 | 1.4 | 6.7 | CC[C@H](C)[C@H](NC(=O)[C@H](CCC(N)=O)NC(=O)[C@@H](NC(=O)[C@H](CCCCN)NC(=O)[C@@H](NC(=O)[C@@H](Cc1c[nH]c2ccccc12)NC(=O)[C@H](CCCNC(=N)N)NC(=O)[C@@H](NC(=O)[C@H](Cc1ccc(O)cc1)NC(=O)[C@@H](N)Cc1c[nH]c2ccccc12)[C@@H](C)CC)[C@@H](C)CC)C1CCCCC1)C(=O)N[C@@H](Cc1c[nH]c2ccccc12)C(=O)N[C@@H](CO)C(=O)N[C@@H](CCCCN)C(=O)N[C@H](C(=O)N[C@@H](CCCNC(=N)N)C(=O)N[C@@H](CC(C)C)C(N)=O)C1CCCCC1 (H-WYIR[dW]IK[Chg]QIWSK[Chg]RL-NH2) | Active | 109
